From ChEMBL document CHEMBL1250450, “Well-defined regions of the Plasmodium falciparum reticulocyte binding protein homologue 4 mediate interaction with red blood cell membrane” (J Med Chem, 2010)
Residues, ends and D or L forms follow the SMILES beside them.

Species: Homo sapiens
Assay: Binding affinity to RBC membrane receptor in human RBC assessed as specific binding activity measured as ratio of specifically bound peptide/added peptide by gamma counter
Procedure, shortened: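 1 × 10^8 healthy-donor RBCs incubated in triplicate with four rising concentrations of 125I-peptide (0-560 nM), with or without unlabeled peptide, then washed in HBS (pH 7.4) and gamma-counted. Specific binding (total minus nonspecific) plotted against added peptide; the slope is the specific binding activity. The HABP cutoff is ≥2%.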

Row | Compound | Activity
1 | CC[C@H](C)[C@H](NC(=O)[C@@H](NC(=O)[C@H](CCCNC(=N)N)NC(=O)[C@H](CCC(N)=O)NC(=O)[C@H](CO)NC(=O)[C@@H](NC(=O)[C@H](CC(N)=O)NC(=O)[C@@H](NC(=O)[C@@H](NC(=O)[C@@H](N)CCCCN)[C@@H](C)O)[C@@H](C)CC)[C@H](C)O)[C@@H](C)O)C(=O)N[C@@H](CC(=O)O)C(=O)N[C@@H](CC(=O)O)C(=O)N[C@@H](CO)C(=O)N[C@@H](CC(N)=O)C(=O)N[C@@H](CCSC)C(=O)N[C@@H](CC(=O)O)C(=O)N[C@@H](CCCNC(=N)N)C(=O)N[C@@H](CC(N)=O)C(=O)N[C@@H](CC(N)=O)C(=O)N[C@@H](CCCNC(=N)N)C(=O)N[C@@H](Cc1ccc(O)cc1)C(=O)O | < 2%
2 | CC[C@H](C)[C@H](NC(=O)[C@H](CC(N)=O)NC(=O)[C@H](CCCCN)NC(=O)[C@H](CCC(=O)O)NC(=O)[C@H](CC(N)=O)NC(=O)[C@@H](NC(=O)[C@H](Cc1cnc[nH]1)NC(=O)[C@H](CCC(=O)O)NC(=O)[C@H](CC(N)=O)NC(=O)[C@H](CC(N)=O)NC(=O)[C@@H](NC(=O)[C@H](CC(N)=O)NC(=O)[C@H](CC(N)=O)NC(=O)[C@H](CCC(=O)O)NC(=O)[C@H](CC(N)=O)NC(=O)[C@@H](NC(=O)[C@H](Cc1cnc[nH]1)NC(=O)[C@H](CCC(=O)O)NC(=O)[C@H](CC(N)=O)NC(=O)[C@@H](N)CC(N)=O)[C@H](C)O)[C@@H](C)CC)[C@H](C)O)C(=O)N[C@@H](Cc1ccc(O)cc1)C(=O)O | < 2%
3 | CC[C@H](C)[C@H](NC(=O)[C@H](CCC(N)=O)NC(=O)[C@H](CCC(N)=O)NC(=O)[C@H](CO)NC(=O)[C@H](Cc1ccc(O)cc1)NC(=O)[C@H](CC(N)=O)NC(=O)[C@@H](NC(=O)[C@H](CC(N)=O)NC(=O)[C@H](Cc1cnc[nH]1)NC(=O)[C@@H](NC(=O)[C@H](Cc1ccccc1)NC(=O)[C@@H](NC(=O)[C@H](CC(=O)O)NC(=O)[C@@H](N)CO)C(C)C)[C@H](C)O)[C@@H](C)CC)C(=O)N[C@@H](CC(C)C)C(=O)N[C@@H](CC(N)=O)C(=O)N[C@@H](Cc1ccc(O)cc1)C(=O)N[C@@H](CO)C(=O)N[C@@H](CCC(N)=O)C(=O)N[C@@H](C)C(=O)O | < 2%
4 | CC[C@H](C)[C@H](NC(=O)[C@H](Cc1ccc(O)cc1)NC(=O)[C@H](CCC(=O)O)NC(=O)[C@H](Cc1ccc(O)cc1)NC(=O)[C@H](CCC(=O)O)NC(=O)[C@H](CCCCN)NC(=O)[C@H](C)NC(=O)[C@H](C)NC(=O)[C@H](CC(N)=O)NC(=O)[C@@H](NC(=O)[C@H](C)NC(=O)[C@H](CC(N)=O)NC(=O)[C@H](CC(N)=O)NC(=O)[C@H](CO)NC(=O)[C@H](CC(N)=O)NC(=O)[C@H](NC(=O)[C@@H](N)Cc1ccccc1)[C@@H](C)CC)C(C)C)C(=O)N[C@H](C(=O)N[C@@H](CCCCN)C(=O)N[C@@H](Cc1ccc(O)cc1)C(=O)O)[C@@H](C)CC | < 2%
5 | CC[C@H](C)[C@H](NC(=O)[C@H](Cc1ccccc1)NC(=O)[C@H](Cc1ccccc1)NC(=O)[C@H](Cc1ccccc1)NC(=O)[C@H](C)NC(=O)[C@@H](NC(=O)[C@H](CO)NC(=O)[C@H](CO)NC(=O)[C@@H](N)CS)[C@H](C)O)C(=O)N[C@@H](CCCCN)C(=O)N[C@@H](CC(N)=O)C(=O)N[C@@H](CO)C(=O)N[C@@H](CC(N)=O)C(=O)N[C@@H](CCC(=O)O)C(=O)N1CCC[C@H]1C(=O)N[C@@H](Cc1cnc[nH]1)C(=O)N[C@@H](Cc1cnc[nH]1)C(=O)N[C@H](C(=O)N[C@@H](Cc1ccccc1)C(=O)N[C@@H](CC(N)=O)C(=O)N[C@@H](Cc1ccc(O)cc1)C(=O)O)[C@@H](C)CC | < 2%
6 | CC[C@H](C)[C@H](NC(=O)[C@H](Cc1ccc(O)cc1)NC(=O)[C@H](CCC(=O)O)NC(=O)[C@H](CC(N)=O)NC(=O)[C@@H](NC(=O)[C@H](CCCCN)NC(=O)[C@@H](N)CCCCN)C(C)C)C(=O)N[C@@H](CC(N)=O)C(=O)N[C@@H](CC(N)=O)C(=O)N[C@@H](CO)C(=O)N[C@@H](CC(=O)O)C(=O)N[C@@H](CS)C(=O)N[C@@H](Cc1cnc[nH]1)C(=O)N[C@@H](CC(C)C)C(=O)N[C@H](C(=O)N[C@@H](CS)C(=O)N[C@@H](CO)C(=O)N[C@@H](CCCCN)C(=O)N[C@@H](Cc1ccc(O)cc1)C(=O)N[C@@H](CCCCN)C(=O)O)[C@@H](C)O (H-KKVNEYINNSDCHLTCSKYK-OH) | < 2%
7 | H-CIKQTYNNNKSIESLKLKIN-OH | < 2%
8 | H-DDNFIEYNILNADPDLRSHF-OH | < 2%
9 | H-DIENIIKQNEHTESYKNLDT-OH | < 2%
10 | H-DYSLLKLSYNKNQDIYKNIQ-OH | < 2%
11 | H-EDEDENENEVENENEDFNDIY-OH | < 2%
12 | H-EKGKRGTSRNNNIHTNENNIY-OH | < 2%
13 | H-EKIGLRQMENRLKGKYEEIK-OH | < 2%
14 | H-ELIPITQQIQTKMYTTNNIE-OH | < 2%
15 | H-FDQINQKYDDLTKNINQMND-OH | < 2%
16 | H-FMQNETFKKNIDDKIKEMNNY-OH | < 2%
17 | H-HIKQILINYIQECKPIQNIS-OH | < 2%
18 | H-HKINNYSHNIEDLINQLQHK-OH | < 2%
19 | H-IFQKEFSEADNAHSEEKEEY-OH | < 2%
20 | H-IIKNITSIYYKINILNILII-OH | < 2%
21 | H-INNLMIISFDKNKSSDLMLQY-OH | < 2%
22 | H-IQERNQNNQIVKELKYNKQI-OH | < 2%
23 | H-IQHYQTKFNINTNTKQLQQL-OH | < 2%
24 | H-IQNHKNKQETKLNTTTIQELY-OH | < 2%
25 | H-IRKIYDIETIYQNDLHNIEE-OH | < 2%
26 | H-ITLLVSRKQLIYIEYIYFIN-OH | < 2%

Row | Compound | Activity
27 | H-KANLQDRDIKYIVQNNDANN-OH | < 2%
28 | H-KEIKKVLPQLYIPKNEQEYI-OH | < 2%
29 | H-KIHTLEELKILTQEINDKNVY-OH | < 2%
30 | H-KINNNLKDITHIVINDNNTLY-OH | < 2%
31 | H-KYNLPQERIIKNYNHNGINN-OH | < 2%
32 | H-LNIKDKDEKKRKNDNLINNY-OH | < 2%
33 | H-LPVYFDEVEDEVEDEVEDED-OH | < 2%
34 | H-LQLLKDIKEIQTKQIDTKINY-OH | < 2%
35 | H-MLETTKEQILLLWNNKKISQY-OH | > 2%
36 | H-NGQKLKTDIILNSFVQINSSY-OH | < 2%
37 | H-NHVELYIKNFQKNKIQIHKN-OH | < 2%
38 | H-NISQNYNNHSLSFVHSINNH-OH | < 2%
39 | H-NLTNSTQEYINQIKAIPTNL-OH | < 2%
40 | H-NNEHANEKNIYNEHTNENNI-OH | < 2%
41 | H-NNLKDNIQININNIKSIIRNY-OH | < 2%
42 | H-NYEHPNNYQQKNDEKISLQH-OH | < 2%
43 | H-PPNSPFRSYYDKNLNKDINE-OH | < 2%
44 | H-QEFNKKIQHFKEETQIMIWKY-OH | < 2%
45 | H-QENITTFENQYKDLIIKMNH-OH | < 2%
46 | H-QFYINEKNYNNNHDDHNDDH-OH | < 2%
47 | H-TCHSIQTLLNNLISSKIIFKY-OH | < 2%
48 | H-TFNMYYNDIQQIKIKINQNE-OH | < 2%
49 | H-YNNNHDKQNEHKYNQGKSSG-OH | < 2%
50 | H-YNTSSQQKNNLHTNNNSNSR-OH | < 2%
51 | H-YTTFKYLQTLNKSLYDSIYK-OH | < 2%
